DNMT1 inh: DNMT1 (human) enzyme inhibition; P26358; DNMT1 molecular beacon, Hinp1I cleavage, fluorescence; inhibition (reported as % activation of signal), % at 10 µM; hit rate 0.83% among 360,000
Casp6 inh: inhibitors of human caspase-6; P55212; inhibition, % at 12.5 µM; hit rate 0.53% among 350,000; purified caspase-6, Z-VEID-R110 cleavage fluorescence;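 active = mean inhibition across replicates at least about 35%, with every replicate also reaching that limit, limit read from the data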;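 note: 0% = median of neutral control wells and 100% = no fluorescence left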
Target sequence (P55212 24-179 limits assumed): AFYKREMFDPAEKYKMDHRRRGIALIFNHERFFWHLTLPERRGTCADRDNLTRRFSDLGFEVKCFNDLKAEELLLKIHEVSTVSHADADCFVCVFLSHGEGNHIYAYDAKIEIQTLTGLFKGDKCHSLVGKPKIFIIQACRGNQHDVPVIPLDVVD
Target sequence (P55212 194-293 limits assumed): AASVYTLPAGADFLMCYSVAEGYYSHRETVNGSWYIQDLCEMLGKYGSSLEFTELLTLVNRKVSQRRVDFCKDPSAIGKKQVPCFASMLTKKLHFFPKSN
NSD2 HMT inh: NSD2 (human) methyltransferase inhibition; NSD2 peptide methylation, AlphaScreen, 120 min; AID 743445; inhibition, % at 12.5 µM; hit rate 0.54% among 310,000
NS3 helicase inh: blocks Hepatitis C virus NS3 helicase unwinding. NS3 helicase DNA unwinding, Cy5 molecular beacon fluorescence. inhibition, % at 10.9 µM. hit rate 0.56% among 290,000;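 active = inhibition above the mean of all tested compounds plus 3 SD, set per campaign, cut at about 35% in these data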;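 note: 0% = DMSO wells and 100% = thioflavine S control wells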
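Measured by: Cy5 fluorescence, 0 and 60 min reads / Assay system: NS3 helicase fragment of HCV / Control set: low DMSO, high thioflavine S at 110 µM / Times: 1 h reaction at 25 °C, ATP-initiated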
Beacon interf DR: counter-screen for DNMT1 inhibitors: spectral interference, dose response; shares compounds with DNMT1 inh; molecular beacon fluorescence; IC50, µM; 200 tested, under 10 active; AID 602382; call rule not given here
DNMT1 confirm: DNMT1 inhibition confirmation, single concentration; shares compounds with DNMT1 inh; DNMT1 molecular beacon HinP1I cleavage, fluorescence; inhibition, % at 10 µM; hit rate 8% among 2,300; AID 602385;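 active = average inhibition of at least 30% in the single-concentration confirmation test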
Beacon interf: shows spectral interference in the DNMT1 beacon assay | hit rate 1% among 2,300 | shares compounds with DNMT1 inh | DNMT1 molecular beacon spectral interference counterscreen, fluorescence 485/520 | activation (fluorescence interference), % at 10 µM;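 active = activation of at least 30% at 10 µM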;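 note: DNMT1 catalytic domain with a HinP1I cleavage step and a FAM/dabcyl DNA beacon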
Starred values were filed as active, the others as inactive; · = no result shown. Compounds with a hit are over-represented: about 1.5% of the library has one in this group of screens. Cut-off read from the data, not from the text of the source, unless noted: active = inhibition above about 50%; inactive = the rest.

SMILES | DNMT1 inh | Casp6 inh | NSD2 HMT inh | NS3 helicase inh | DNMT1 confirm | Beacon interf | others
Cc1ccc(Cn2c(=N)c(C(=O)NCc3ccco3)cc3c(=O)n4ccccc4nc32)cc1 | 81.7* | · | -2.1 | 15.4 | 3.2 | -4.7
NC(=O)c1c(NC(=O)CSc2nnc(-c3ccco3)n2-c2ccccc2)sc2c1CCC2 | 86.2* | · | · | 10.7 | 3.1 | 2.9
COc1ccc(OC)c(/C=N/NC(=O)c2cc3c(OC)cccc3[nH]2)c1 | -4.7 | 2.6 | -6.2 | -4.2 | · | ·
CCCC(=O)Nc1ccccc1NC(=O)CCC | -0.6 | · | -1.1 | 5.5 | · | ·
O=[N+]([O-])c1ccc(-c2cn(-c3ccc(Cl)cc3)cn2)cc1 | 54.3* | 1.2 | -4.0 | · | 4.8 | -0.3
CCOC(=O)Cc1csc(SCC(=O)Nc2nccs2)n1 | 1.1 | 2.1 | · | · | · | ·
CCCCCCn1c(=O)[nH]c2nc3cc(N)c(C)cc3nc2c1=O | 63.0* | 6.9 | 1.0 | 45.4* | 73.6* | 118.1*
O=C(NC(=S)Nc1cc(S(=O)(=O)N2CCOCC2)ccc1N1CCOCC1)c1ccco1 | 60.2* | -4.5 | 0.3 | -2.2 | 3.4 | 3.0
COc1ccc(NC(=O)Nc2ccc3c(c2)C(=O)N([C@@H](C)CO)C[C@@H](C)[C@@H](CN(C)Cc2ccccc2)OCCCC[C@H](C)O3)cc1 | · | 0.1 | · | · | · | ·
CCc1ccccc1NC(=O)c1ccc2nc(N3CCOCC3)sc2c1 | -0.5 | -5.8 | · | -8.2 | · | ·
CC(=O)OCC1=C(C(=O)O)N2C(=O)C(NC(=O)c3ccc(COc4cccc(Cl)c4Cl)o3)C2SC1 (stereo not drawn) | 87.6* | 55.1* | 20.5 | 29.2 | 41.3* | 3.9 | Beacon interf DR=>99
Cc1cccc(O)c1C | 1.8 | -1.1 | · | · | · | ·
COc1ccc(S(=O)(=O)NCc2cccnc2)cc1OC | 56.2* | -3.9 | 25.4 | 7.1 | 1.3 | 0.5
CCc1nc2oc3ccccc3c(=O)c2c(=O)n1-c1ccc(C)cc1 | 78.3* | 6.9 | 4.5 | 8.6 | 4.9 | 0.8
CCNC(=O)C[C@@H]1CC[C@H](NC(=O)C2CCOCC2)[C@@H](CO)O1 | · | -1.7 | · | · | · | ·
O=C(Nc1nnc(-c2ccccc2F)s1)Nc1ccccc1F | 52.7* | · | · | 5.0 | 2.6 | 2.7
O=C(Nc1cccc(Cl)c1)c1nc[nH]c1C(=O)NCCCNC(=O)c1[nH]cnc1C(=O)Nc1cccc(Cl)c1 | 60.6* | -3.3 | · | · | 1.9 | -3.4
CS(=O)(=O)N1[C@@H](C#N)[C@@H](c2ccc(C#CC3CC3)cc2)[C@@H]1CO | · | -0.7 | · | · | · | ·
O=S(=O)(N[C@H]1CC[C@@H](CCn2cc(-c3ccccc3F)nn2)O[C@H]1CO)c1ccc(F)cc1 | · | -1.9 | · | · | · | ·
C[C@H](CO)N1C[C@H](C)[C@@H](CN(C)S(=O)(=O)c2ccc(F)cc2)Oc2ccc(NC(=O)Nc3ccccc3)cc2CC1=O | · | 2.2 | · | · | · | ·
Cc1cccc(-n2nc(C)c3c(C(=O)O)cc(-c4cccs4)nc32)c1 | -1.0 | 8.7 | -0.1 | 7.7 | · | ·
Cc1cc2oc3ccc(NCCCn4ccnc4)cc3c(=O)c2cc1C | 56.4* | · | · | · | 0.9 | 1.4
Cn1cc(/C=C/c2cc[n+](C)cc2)c2cc(F)ccc21 | 60.3* | -14.5 | · | 11.8 | 55.6* | 52.6*
CC(=O)N1N=C(c2ccccc2)CC1c1ccccc1 (stereo not drawn) | 88.1* | 2.6 | 22.9 | 0.4 | 7.5 | 5.7
C[C@H](CO)N1C[C@H](C)[C@@H](CN(C)Cc2ccc(C(=O)O)cc2)OCCCC[C@H](C)Oc2ccc(NC(=O)Nc3ccc4c(c3)OCO4)cc2C1=O | · | 1.4 | · | · | · | ·
SMILES | DNMT1 inh | Casp6 inh | NSD2 HMT inh | NS3 helicase inh | DNMT1 confirm | Beacon interf | others
CCCC(c1c(C)n(C)n(-c2ccccc2)c1=O)c1c(C)n(C)n(-c2ccccc2)c1=O | 4.4 | · | · | -2.7 | · | ·
COc1ccccc1OCCOc1ccc(/C=C2/C(=N)N3OC(C)=CC3=NC2=O)cc1OC | 88.2* | · | 11.6 | 5.0 | 19.1 | -5.6
COc1ccc(O)c(-c2cc(-c3ccccc3[N+](=O)[O-])[nH]n2)c1 | 86.4* | · | 3.6 | 1.2 | 3.4 | 5.8
OC(CN1CCOCC1)c1ccc(F)cc1 (stereo not drawn) | 77.0* | 0.3 | -1.1 | 5.7 | 3.2 | 2.0
COC(=O)c1ccc(-c2nc3cc(Cl)c(N)cc3s2)cc1 | 55.5* | · | 18.5 | -7.4 | 0.9 | 6.5
C=CCc1cccc2cc(C(=O)Nc3ccc(CC(=O)O)cc3)c(=O)oc12 | 80.5* | 27.0 | 13.8 | -5.0 | 4.9 | 5.8
CCCC#Cc1ccc2c(c1)O[C@H](CN(C)C(=O)NC(C)C)[C@H](C)CN([C@H](C)CO)S2(=O)=O | · | -0.5 | · | · | · | ·
COc1ccccc1/C=C/C=N/NC(=O)c1cc(-c2ccco2)[nH]n1 | 61.4* | 6.0 | 4.0 | 26.0 | 13.5 | 1.7
Cc1cc(=O)[nH]c(SCC(=O)NCc2ccco2)n1 | 56.5* | · | -3.9 | 10.0 | 1.1 | 2.8
O=C(C[C@H]1C[C@H]2c3cc(NC(=O)Cc4ccncc4)ccc3O[C@H]2[C@H](CO)O1)NCc1cc(F)ccc1F | · | -1.0 | · | · | · | ·
CCc1ccc(/C(C)=N/NC(=O)CNC(=O)/C=C/c2ccco2)cc1 | 92.2* | · | · | · | 69.0* | -6.2 | Beacon interf DR=>99
C=CCN(CC=C)Cc1c(C)[nH]c2c(C)c(C)ccc2c1=O | 3.6 | -3.7 | -0.5 | 4.3 | · | ·
O=C(C[C@H]1CC[C@H]2[C@@H](COC[C@@H](O)CN2Cc2ccccc2)O1)N1CCOCC1 | · | 2.1 | · | · | · | ·
COc1ccc2c3c(n(C)c2c1)[C@H](CO)N(Cc1ccccc1F)CC31CCN(CC2CC2)CC1 | · | -0.5 | · | · | · | ·
CCOc1ccc(N=C2NC(=O)S/C2=C\c2ccc(Cl)cc2)cc1 | 84.3* | · | 3.6 | -6.1 | 0.2 | -6.4
O=C(O)C(C(=O)O)=C1C2CC3CC(C2)CC1C3 | -0.8 | 1.6 | 1.5 | 1.2 | · | ·
C=CCOC(=O)[C@@H]1[C@H]2C(=O)O[C@H](c3ccccc3)[C@H](c3ccccc3)N2[C@H](c2ccc(OCCOC(=O)[C@H]3C[C@H]4C(=O)N5CCC[C@H]5C(=O)N4[C@H]3c3ccc(O)cc3)cc2)[C@@]12C(=O)Nc1ccccc12 | · | -1.2 | · | · | · | ·
COc1cc(/C=C/C(=O)N(Cc2ccccc2)c2ccccn2)cc(OC)c1OC | 53.0* | 1.7 | 2.3 | -17.8 | -0.6 | 9.5
Cc1cc(C)c(C(=O)COC(=O)Cn2cnnn2)cc1C | 2.2 | · | -1.0 | 9.2 | · | ·
Cc1ccc2c(c1)c1c(n2CC(O)CNC(CO)(CO)CO)CCCC1 (stereo not drawn) | -1.8 | -4.1 | · | -14.6 | · | ·
COc1ccc(/C=c2\sc3nc(-c4ccccc4OC)nn3c2=O)c(OC)c1 | 70.9* | · | 0.7 | 13.7 | 0.2 | -7.9
COc1ccc(-c2ccc3c(c2)[C@@H]2[C@@H](CCN2C(=O)c2cnccn2)[C@H](CO)N3)cc1 | · | -0.7 | · | · | · | ·
CCc1c(Cl)nc(N)nc1Nc1ccccc1Cl | 1.6 | -1.7 | 0.0 | · | · | ·
Cc1cc(C(=O)N/N=C/c2ccc(-c3cccc(Br)c3)o2)n[nH]1 | 28.4 | 3.0 | -1.9 | -2.6 | · | ·
Cc1nn(-c2cccc(Cl)c2)c2nc(-c3ccco3)cc(C(=O)O)c12 | 71.5* | · | 26.2 | -3.0 | 3.2 | 2.4
CC(C)(C)CN1CCNC[C@H]1Cc1ccc(O)cc1 | 75.8* | -2.2 | · | · | 3.3 | 4.2

Source: PubChem (several laboratories)
